Screening data deposited in PubChem BioAssay by several laboratories.
In the library only some 3% were active in any assay of this set; here they are far more common.
CendR NRP1 mod: modulators of CendR peptide binding to NRP-1, primary screen, biochemical, fluorescence polarization, uHTS | Neuropilin-1 (Homo sapiens), O14786 | FAM-RPARPAR peptide binding to NRP-1 | inhibition, % at 25 µM | 0.85% of 360,000 active | AID 602438, 2012;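 active = inhibition or corrected inhibition above about 18%, plus a signal ratio from 0.5 to 1.5, limit read from the data, passing the limit was not always enough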
HIF act: HIF pathway transcriptional activators, primary screen, cell-based, U2OS HRE-luciferase, luminescence; U2OS HRE-luciferase reporter; normalized: DMSO 0%, desferrioxamine 100%; AID 1910, 2009; 0.32% of 300,000 active; activation, % at 7.5 µM (by protocol);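 active = mean activation of at least 10% of the iron chelator positive control signal, with at least half of replicates also reaching 10%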
Yeast superoxide: reduction of superoxide in aged yeast, primary screen, HTS; superoxide response (% of plate mean), % at 10 µM; S. cerevisiae aged cells, superoxide DHE fluorescence; stronger effect = lower value; 0.18% of 330,000 active;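 active = superoxide response under a set limit, about three screen SD below normal, cut at about 65% in these data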;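 also: yeast aged for seven days with compound at 30 °C before DHE staining; 100% = average MFI of all compound-treated wells on the plate with controls excluded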
T cruzi repl: inhibitors of intracellular T. cruzi growth, primary screen, luminescence, NIH3T3 host cells; T. cruzi beta-gal in NIH3T3, 90 h; inhibition, % (test concentration not listed); 1.4% of 300,000 active;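 active = mean inhibition across valid replicates above about 55%, limit read from the data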;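 also: signal also drops with host cell toxicity which is not excluded here; 0% = plate median of DMSO wells and 100% = zero luminescence signal; higher percent means less beta-gal luminescence so fewer parasites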
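Assay system: NIH/3T3 host cells with β-galactosidase reporter T. cruzi; input: 5,000 host fibroblasts per well; compound: single 50 nL compound addition per well in DMSO; timing: ≥90 h infection period, 3 h prior cell attachment; measured by: GalScreen β-gal luminescence, detergent lysis, 60 min; evaluation: percent inhibition of parasite-derived β-gal signal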
V-ATPase pH: regulators of yeast V-ATPase proton pumping, primary screen, pHLuorin cytosolic pH fluorescence; AID 504577, 2011; response, % at 10 µM; 0.37% of 350,000 active; S. cerevisiae; in the data active = response mostly above about 7.3%, no sharp cut-off; inactive = mostly below about 5.4%; also: actives read high
AI-2 QS mod: Vibrio harveyi AI-2 quorum sensing modulators, primary screen, JMH597 strain, luminescence/OD600 ratio | Vibrio harveyi JMH597 AI-2 luminescence/OD600 ratio, 9 h; stronger effect = lower value; strain lacks LuxN and CqsS sensors; 0 = neutral-control median | activity change, % at 7.5 µM | 0.4% of 300,000 active | AID 2094, 2009; in the data active = activity change below about -75%, passing the limit was not always enough;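 also: luminescence divided by OD600 gain over 9 h not by final OD600 alone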
CR mimetic CP: superoxide lowering in aged yeast cells, confirmation, cherry picked compounds; S. cerevisiae aging, superoxide DHE fluorescence; stronger effect = lower value; 1% of 850 active; superoxide response (% of plate), % at 10 µM; shares compounds with Yeast superoxide;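 active = superoxide signal below 65% of the plate average of sample wells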;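 also: cells aged with compound for 7 days at 30 degrees C before staining; 100% equals mean DHE fluorescence of all compound wells on the plate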
DHE counter: DHE quenching or ROS scavenging interference in aged yeast, artefact control for yeast caloric restriction mimetic project, S. cerevisiae BY4741, flow cytometry; shares compounds with Yeast superoxide; DHE fluorescence; stronger effect = lower value; fluorescence response, % at 10 µM; 850 tested, under 10 active; AID 435000, 2010;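 active = fluorescence response below 15%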;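 also: percent of the mean fluorescence averaged over all compound wells on the plate; lower means stronger quenching of DHE signal or ROS scavenging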
Starred values were filed as active, the others as inactive.

How did Oc1ccc(NC(=S)N=Nc2c(O)[nH]c3ccccc23)cc1 do in these assays?
CendR NRP1 mod: 3.0; HIF act: 1.1; Yeast superoxide: 96.3; T cruzi repl: -34.7; V-ATPase pH: -5.3; AI-2 QS mod: 31.3

What do the screens show for `CCC(Sc1nc(=O)cc(N)n1-c1cccc(C)c1)C(=O)Nc1cc(C)on1` (centres undefined)?
CendR NRP1 mod: 12.7; HIF act: 4.4; Yeast superoxide: 114.3; T cruzi repl: -25.4; V-ATPase pH: 4.5; AI-2 QS mod: 17.5

What do the screens show for `CCCNC(=O)c1nc2ncc(Br)cn2n1`?
CendR NRP1 mod: 6.0; HIF act: 0.2; Yeast superoxide: 102.1; T cruzi repl: 1.4; V-ATPase pH: 2.3; AI-2 QS mod: 31.9

What do the screens show for `COc1nc(N(C)C)nc(N(C#N)CCOC(C)=O)n1`?
CendR NRP1 mod: -6.8; HIF act: -0.1; Yeast superoxide: 64.1*; T cruzi repl: 2.5; V-ATPase pH: -7.7; AI-2 QS mod: -0.3; CR mimetic CP: 113.1; DHE counter: 103.6

How did O=[N+]([O-])c1ccc(C2CN=C(Nc3ccccc3)S2)cc1 (centres undefined) do in these assays?
CendR NRP1 mod: -14.9; HIF act: 0.6; Yeast superoxide: 106.1; T cruzi repl: -13.8; V-ATPase pH: -1.1; AI-2 QS mod: -16.7

What do the screens show for `O=C(CSc1ccc(-c2nc3ccccc3[nH]2)cn1)Nc1ccc(S(=O)(=O)N2CCCC2)cc1`?
CendR NRP1 mod: 0.8; HIF act: 0.0; Yeast superoxide: 64.5*; T cruzi repl: -5.0; V-ATPase pH: 1.6; AI-2 QS mod: 23.8; CR mimetic CP: 119.1; DHE counter: 108.7

What do the screens show for `O=[N+]([O-])c1cc(Br)c(Nc2ccccc2)c([N+](=O)[O-])c1`?
CendR NRP1 mod: 1.9; HIF act: 1.0; Yeast superoxide: 53.2*; T cruzi repl: 38.8; V-ATPase pH: -3.0; AI-2 QS mod: 25.5; CR mimetic CP: 84.5; DHE counter: 100.3

Results for O=C(CCCOc1ccc(Cl)cc1Cl)N/N=C/c1ccccc1 ?
CendR NRP1 mod: -5.5; HIF act: 1.2; Yeast superoxide: 96.0; T cruzi repl: -12.6; V-ATPase pH: 0.3; AI-2 QS mod: 26.4

Results for Cc1cc(NC(=O)CNCC(c2ccccc2)N(C)C)c([N+](=O)[O-])cc1C (centres undefined) ?
CendR NRP1 mod: 0.8; HIF act: 2.8; Yeast superoxide: 42.9*; T cruzi repl: 22.7; V-ATPase pH: -1.9; AI-2 QS mod: 8.5; CR mimetic CP: 91.1; DHE counter: 94.1

What do the screens show for `COc1cc2[nH]c(=O)n(CCCCCC(=O)N3CCN(c4ccccc4)CC3)c(=O)c2cc1OC`?
CendR NRP1 mod: -2.8; HIF act: -0.5; Yeast superoxide: 64.2*; T cruzi repl: 20.7; V-ATPase pH: -0.1; AI-2 QS mod: 10.1; CR mimetic CP: 95.4; DHE counter: 92.9

Results for COc1ccc(OC)c(CNC(=O)c2[nH]c(C(F)(F)F)nc2-c2ccccc2)c1 ?
CendR NRP1 mod: 11.7

How did C[C@H](NC(=O)c1nc[nH]c1C(=O)NC1CCN(C(=O)OC(C)(C)C)CC1)C(=O)OC(C)(C)C do in these assays?
CendR NRP1 mod: 0.3; HIF act: 2.4; Yeast superoxide: 107.4; T cruzi repl: -7.1; V-ATPase pH: 2.9; AI-2 QS mod: -8.5

How did CC(C)(C)c1ccc(/C=N/OCC(=O)NCc2ccc(F)cc2)cc1 do in these assays?
CendR NRP1 mod: 7.0; HIF act: 0.5; Yeast superoxide: 62.5*; T cruzi repl: 14.0; V-ATPase pH: -2.9; AI-2 QS mod: 13.2; CR mimetic CP: 101.3; DHE counter: 91.0

What do the screens show for `COc1ccc(C(=O)NCCc2c[nH]c3ccccc23)cc1`?
CendR NRP1 mod: 8.5; HIF act: 3.8; Yeast superoxide: 106.7; T cruzi repl: -14.2; V-ATPase pH: -4.9; AI-2 QS mod: 9.7

Results for COc1ccc(C(=O)N2CCN(c3cccc(Cl)c3)CC2)cc1 ?
CendR NRP1 mod: 3.8; HIF act: 0.4; Yeast superoxide: 100.6; T cruzi repl: -21.9; V-ATPase pH: -2.7; AI-2 QS mod: 10.0; CR mimetic CP: 98.3; DHE counter: 107.9

What do the screens show for `COc1cc(/C=C2/C(=N)N3C(c4ccccc4)=CSC3=NC2=O)ccc1OCC(=O)O`?
CendR NRP1 mod: -63.8; HIF act: 0.0; Yeast superoxide: 104.7; T cruzi repl: -5.0; V-ATPase pH: 1.2; AI-2 QS mod: 14.0

How did CCOC(=O)c1c(NC(=O)CSc2nnnn2-c2ccccc2)sc2c1CC(C)(C)NC2(C)C do in these assays?
CendR NRP1 mod: -0.9; HIF act: 0.3; Yeast superoxide: 62.1*; T cruzi repl: 73.5*; V-ATPase pH: 3.2; AI-2 QS mod: -4.7; CR mimetic CP: 106.4; DHE counter: 105.9

What do the screens show for `O=C(COc1ccccc1)NC1=NCCS1`?
CendR NRP1 mod: 5.0; HIF act: 0.4; Yeast superoxide: 101.8; T cruzi repl: -2.8; V-ATPase pH: 0.8; AI-2 QS mod: 27.4

What do the screens show for `CCCSc1oc(-c2ccco2)nc1S(=O)(=O)c1ccc(C)cc1`?
CendR NRP1 mod: 3.6; HIF act: -0.5; Yeast superoxide: 101.7; T cruzi repl: 16.1; V-ATPase pH: 5.6; AI-2 QS mod: 36.4

What do the screens show for `N#C/C(=C/c1cccs1)c1nc2ccccc2[nH]1`?
CendR NRP1 mod: -14.5; HIF act: 2.2; Yeast superoxide: 60.5*; T cruzi repl: 14.1; V-ATPase pH: -4.7; AI-2 QS mod: 1.1; CR mimetic CP: 110.9; DHE counter: 106.8

How did COc1ccccc1CC(=O)N(CCC1=CCCCC1)c1c(N)n(Cc2ccccc2)c(=O)[nH]c1=O do in these assays?
CendR NRP1 mod: -0.5; HIF act: -0.4; Yeast superoxide: 101.7; T cruzi repl: 5.6; V-ATPase pH: 1.3; AI-2 QS mod: 26.6

Results for CCc1ccc(NC(=O)Nc2cccs2)cc1 ?
CendR NRP1 mod: -9.4; HIF act: 2.4; Yeast superoxide: 111.0; T cruzi repl: -3.0; V-ATPase pH: 5.3; AI-2 QS mod: 40.1

Results for COC(=O)Cn1c(=O)c2c(nc3n2CC(C)CN3CCc2ccccc2)n(C)c1=O (centres undefined) ?
CendR NRP1 mod: -3.6; HIF act: -0.2; T cruzi repl: -5.7; V-ATPase pH: 2.9; AI-2 QS mod: 6.6

What do the screens show for `O=C(Cc1ccc(F)cc1)Nc1ccc(F)c([N+](=O)[O-])c1`?
CendR NRP1 mod: -1.1; HIF act: -2.7; Yeast superoxide: 100.2; T cruzi repl: -6.5; V-ATPase pH: -1.5; AI-2 QS mod: 8.1
